These results are taken from ChEMBL document CHEMBL4330169, “Bioactive Diterpenoids from the Stems of Euphorbia royleana” (J Nat Prod, 2019).

In the test the test system is BV-2. The test is described as follows: Anti-inflammatory activity in mouse BV2 cells assessed as reduction in LPS-induced nitric oxide production by Griess assay. The class given is functional, cell-based. The method, boiled down: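 NO release from LPS-stimulated BV-2 cells was measured by the Griess reaction, and IC50 values were derived. SMT (2-methyl-2-thiopseudourea, sulfate) served as the positive control. Data come from three experiments. The procedure otherwise follows a previously published method.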
Background: The Griess reaction detects nitrite, a stable product of nitric oxide.

Usually IC50 stands for the concentration that inhibits the measured activity by half.

Some results are limits rather than exact numbers.

With `CC(=O)OC[C@]1(C)C(=O)CC[C@@]2(C)[C@@H]3C[C@@H]4CC[C@@]3(CC[C@@H]21)C[C@@]4(O)CO`, the IC50 is over 50 µM.
For the compound `C=C[C@]1(C)C=C2CC[C@H]3[C@](C)(C=O)[C@@H](O)CC[C@]3(C)[C@H]2CC1` [SANDARACOPIMARADIENOLAL], the IC50 was over 50 µM.
With `C=C[C@@]1(C)C=C2CC[C@@H]3[C@@](C)(O)[C@H](O)CC[C@@]3(C)[C@@H]2C[C@@H]1O` the figure was over 50 µM; with `CC(=O)O[C@@H]1[C@@H]2[C@H]([C@H](OC(=O)c3ccccc3)[C@H](OC(C)=O)/C(C)=C/[C@@]34O[C@@]3(C[C@H](C)[C@@H]4OC(C)=O)C(=O)[C@@H]1C)C2(C)C`, over 50 µM.
With `C=C1C[C@@]23CC[C@@H]4C(C)(C)C(=O)CC[C@@]4(C)[C@@H]2C[C@@H]1[C@@H](O)C3=O` the figure was over 50 µM; with `C/C=C(/C)C(=O)O[C@@H]1/C(C)=C/[C@@]23O[C@@]2(C[C@H](C)[C@@H]3O)C(=O)[C@H](C)[C@H](OC(C)=O)[C@@H]2[C@H]([C@@H]1OC)C2(C)C`, over 50 µM.
Regarding `CCC(C)C(=O)OC[C@]1(C)C(=O)CC[C@@]2(C)[C@@H]3CC[C@@H]4C[C@@]3(CC[C@@H]21)C[C@@]4(O)CO` (stereo partly specified), the IC50 was 32.6 µM.
As to `CC1=C2C=C3CC[C@@H]4C(C)(C)CC[C@H](O)[C@@]4(C)[C@@H]3C[C@@H]2OC1=O`, the IC50 came to 38.4 µM.
As to `C=C[C@@]1(C)C=C2CC[C@@H]3[C@@](C)(C=O)[C@H](O)CC[C@@]3(C)[C@@H]2C[C@@H]1O`, the IC50 was 32.3 µM.
With `C/C=C(\C)C(=O)OC[C@]1(C)C(=O)CC[C@@]2(C)[C@@H]3CC[C@@H]4C[C@@]3(CC[C@@H]21)C[C@@]4(O)CO` the figure was 19.3 µM; with `C=C1C[C@@]23CC[C@@H]4C(C)(C)[C@@H](O)CC[C@@]4(C)[C@@H]2C[C@@H]1[C@@H](O)C3=O`, over 50 µM.
Then `CO[C@H]1[C@H]2[C@@H]([C@@H](OC(C)=O)[C@@H](C)C(=O)[C@@]34C[C@H](C)[C@H](OC(C)=O)[C@]3(/C=C(\C)[C@H]1O)O4)C2(C)C`, with over 50 µM; and `CC1=C2[C@@H](O)C3=C(C[C@H]2OC1=O)[C@@]1(C)[C@H](CC3)C(C)(C)CC[C@@H]1O`, with over 50 µM.
Then `C[C@H]1C(=O)CC[C@]2(C)[C@@H]1CC[C@@]13CC[C@@H](C[C@H]12)[C@](O)(CO)C3`, with over 50 µM; and `CSC(=N)N`, with 3.7 µM; and `CC(=O)O[C@H]1CCC(C)(C)[C@H]2CCC3=CC4=C(C)C(=O)O[C@@H]4C[C@H]3[C@]12C`, with 12 µM.
As to `CC(=O)O[C@H]1C2=C(C[C@H]3OC(=O)C(C)=C13)[C@@]1(C)[C@H](CC2)C(C)(C)CC[C@@H]1O`, the IC50 was over 50 µM.
Then `C/C=C(/C)C(=O)O[C@H]1C(C)=C[C@]23C(=O)[C@@H](C=C(C)[C@@H](O)[C@]12O)[C@H]1[C@@H](C[C@H]3C)[C@@]1(C)COC(=O)/C(C)=C/C`, with 28.6 µM; and `C=C1C[C@@]23CC[C@@H]4C(C)(C)[C@H](O)CC[C@@]4(C)[C@@H]2C[C@@H]1[C@@H](O)C3=O`, with over 50 µM.
As to `CC1=C2C=C3CC[C@@H]4[C@@](C)(CO)CC[C@H](O)[C@@]4(C)[C@@H]3C[C@H]2OC1=O`, the IC50 was over 50 µM.
In the case of `C/C=C(/C)C(=O)O[C@H]1C(C)=C[C@]23C(=O)[C@@H](C=C(C)[C@@H](O)[C@]12O)[C@H]1[C@@H](C[C@H]3C)[C@@]1(C)COC(=O)c1ccccc1`, the IC50 is 14.5 µM.
